The text below walks through data of article PMC6570502 (Chembiochem : a European journal of chemical biology, 2019).

Numbering of substitutions follows the chain as printed.

A word on the IC50: it is the concentration that gives 50% inhibition. The low end stands for greater potency in that assay, the high end for weaker potency in that assay. What is called Hill slope is the slope factor of the fitted curve.

Common to all, as to format: biochemical
In one assay the target is T1, wild type KDM4A (Homo sapiens, UniProt O75164).
T1 sequence (O75164 1-1064): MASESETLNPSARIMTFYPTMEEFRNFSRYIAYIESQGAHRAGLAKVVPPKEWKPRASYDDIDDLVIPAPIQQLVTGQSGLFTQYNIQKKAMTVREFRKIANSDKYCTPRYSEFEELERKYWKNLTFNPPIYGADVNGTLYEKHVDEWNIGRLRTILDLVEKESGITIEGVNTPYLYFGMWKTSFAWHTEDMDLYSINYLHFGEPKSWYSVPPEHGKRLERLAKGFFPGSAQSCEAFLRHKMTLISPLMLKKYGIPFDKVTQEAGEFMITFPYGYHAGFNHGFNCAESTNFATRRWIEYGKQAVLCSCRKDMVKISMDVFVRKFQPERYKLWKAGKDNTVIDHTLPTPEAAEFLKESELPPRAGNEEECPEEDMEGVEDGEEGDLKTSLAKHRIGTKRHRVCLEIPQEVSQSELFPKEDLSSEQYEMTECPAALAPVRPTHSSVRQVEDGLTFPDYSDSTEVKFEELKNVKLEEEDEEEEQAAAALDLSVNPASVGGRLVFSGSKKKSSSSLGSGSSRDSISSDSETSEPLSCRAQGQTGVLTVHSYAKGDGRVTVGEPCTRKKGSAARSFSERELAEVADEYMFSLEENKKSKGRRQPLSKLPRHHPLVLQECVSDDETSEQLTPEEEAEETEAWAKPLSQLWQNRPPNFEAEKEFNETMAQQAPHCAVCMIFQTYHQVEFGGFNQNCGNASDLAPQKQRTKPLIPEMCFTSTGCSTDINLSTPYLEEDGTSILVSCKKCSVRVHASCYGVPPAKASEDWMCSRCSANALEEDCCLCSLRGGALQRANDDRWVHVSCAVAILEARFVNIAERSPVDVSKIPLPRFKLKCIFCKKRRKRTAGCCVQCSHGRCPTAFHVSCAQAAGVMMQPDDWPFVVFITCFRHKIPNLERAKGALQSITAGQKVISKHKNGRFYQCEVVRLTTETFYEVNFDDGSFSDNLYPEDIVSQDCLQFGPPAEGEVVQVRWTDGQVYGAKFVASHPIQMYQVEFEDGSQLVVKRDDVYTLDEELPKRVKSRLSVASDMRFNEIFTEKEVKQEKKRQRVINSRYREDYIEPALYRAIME
Put plainly: MALDI demethylase assay, H3K9me3 substrate peptide, wild type enzyme. To be noted: 3 mM compound.

For assay [1], the target named is T2, KDM4A N198A mutant (Homo sapiens, UniProt O75164, N198A).
T2 sequence (O75164 1-1064 N198A): T1 sequence (O75164 1-1064) with N198A
Kind of assay: Demethylation of full-length H3Kc9me3 by western blot with H3K9me3 antibody. To be noted: in presence of 2KG. The procedure, abridged: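 Substrate is full-length histone H3 carrying a trimethyl-lysine analogue at K9 (H3KC9me3), installed chemically by the thialysine approach and verified by ESI-HRMS. The substrate is incubated with the KDM4A N198A mutant. Remaining K9 trimethylation is then detected by western blot with an anti-H3K9me3 antibody.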

In assay [2] the target is T2, KDM4A N198A mutant. Kind of assay: MALDI demethylase assay, H3K9me3 substrate peptide, N198A mutant. To be noted: for inhibition of demethylase activity: 100 μM compound, 50 μM 2KG, MALDI-MS; for IC50: MALDI demethylase assay, dose-dependent.
The next assay deals with T3, KDM4A N198G mutant (Homo sapiens, UniProt O75164, N198G).
T3 sequence (O75164 1-1064 N198G): T1 sequence (O75164 1-1064) with N198G
Put plainly: MALDI demethylase assay, H3K9me3 substrate peptide, N198G mutant.

Consider `CCC(NC(=O)C(=O)O)C(=O)O` (centres unmarked) [compound 3, ethyl-NOG], for which the “inhibition of wild type KDM4A” value against wild type KDM4A is given as “About 50%”. Also, on KDM4A N198A mutant [1], the “inhibition of demethylation of full-length H3Kc9me3” value is “significantly inhibited”. Also, the “inhibition of demethylase activity” value against KDM4A N198A mutant [2] is listed as “significantly inhibited”. In addition, half-maximal inhibition against KDM4A N198A mutant [2] (N198A mutant) (IC50) required 139 µM. Moreover, at KDM4A N198A mutant [2] (N198A mutant, dose-response of IC50 experiment), the Hill slope is given as −1.06.

`CC(C)C[C@H](NC(=O)C(=O)O)C(=O)O` [compound 7, leucine-NOG]: the “inhibition of demethylase activity” value against KDM4A N198G mutant (100 μM compound, 50 μM 2KG, MALDI-MS) is “inhibited”. Besides, the IC50 on KDM4A N198G mutant (N198G mutant, MALDI demethylase assay) stood at 288 µM.

Take propyl-NOG [compound 5]: on wild type KDM4A, the “inhibition of wild type KDM4A” value is “no more than 30%”. For the same compound, the “inhibition of demethylase activity” value against KDM4A N198A mutant [2] is “significantly inhibited”. The “selectivity over the wild type enzyme” value at KDM4A N198A mutant [2] (N198A mutant vs wild type KDM4A) is listed as “more than 20 fold”. This compound yielded an IC50 against KDM4A N198A mutant [2] (N198A mutant) of 80 µM.
